From ChEMBL document CHEMBL3992521, “Pyrimidinyl Biphenylureas: Identification of New Lead Compounds as Allosteric Modulators of the Cannabinoid Receptor CB1” (J Med Chem, 2017)
The source made the active and inactive calls. The rule behind the calls is not given here.

Tests used:
[1] = molecular target: Cannabinoid receptor 1 (Homo sapiens) (UniProt P21554); test: Positive allosteric modulation of CB1 receptor (unknown origin) expressed in HEK293T cell membrane assessed as increase in beta-arrestin mediated ERK1/2 phosphorylation at 10 uM in presence of G-protein sensitive pertussis toxin incubated for 5 mins by Western blot method; format: cell-based
Method in brief: (§1)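 CB1-transfected HEK293T cells carried control, β-arrestin 1 or β-arrestin 2 siRNA, or were pretreated 12 h at 37 °C with PTX 5 ng/mL. They were then washed and given allosteric modulator 10 μM alone for 5 min, with DMSO vehicle as control. ERK1/2 phosphorylation was read by Western blot of 13 µg lysate protein using phospho- and total p44/42 antibodies.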

[2] = molecular target: Cannabinoid receptor 1 (Homo sapiens) (UniProt P21554); test: Positive allosteric modulation of CB1 receptor (unknown origin) expressed in HEK293T cell membranes assessed as increase in [3H]CP55,940 binding by liquid scintillation counting method
Method in brief: (§2)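 Membranes from HEK293T cells transiently expressing CB1 (harvested 24 h post-transfection) incubated with 0.5 nM [3H]CP55,940 and at least nine modulator concentrations (100 pM–100 µM) in TME buffer pH 7.4 with 0.2% fatty acid-free BSA; nonspecific binding with 1 µM unlabeled CP55,940; filtration. KB and cooperativity α from nonlinear regression; duplicate, ≥3 experiments, 95% confidence limits.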

[3] = molecular target: Cannabinoid receptor 1 (Homo sapiens) (UniProt P21554); test: Allosteric modulation at CB1 receptor (unknown origin) expressed in HEK293T cell membranes assessed as inhibition of CP55,940 induced [35S]GTPgammaS binding after 1 hr by liquid scintillation counting method; format: functional
Method in brief: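 HEK293T cells transiently transfected with CB1 (calcium phosphate), membranes harvested 24 h later; 7.5 µg membrane incubated 1 h at 30 °C with CP55,940 1 µM, 0.1 nM [35S]GTPγS, 5 µM GDP, 0.1% BSA in Tris-HCl pH 7.4/MgCl2/EGTA/NaCl buffer, varying modulator concentrations. Nonspecific binding with 10 µM unlabeled GTPγS; filtration. Expressed as % of CP55,940 signal; duplicate, ≥3 independent experiments.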

[4] = molecular target: Cannabinoid receptor 1 (Homo sapiens) (UniProt P21554); test: Positive allosteric modulation of CB1 receptor (unknown origin) expressed in HEK293T cell membrane assessed as ERK1/2 phosphorylation in presence of beta-arrestin1 siRNA at 10 uM incubated for 5 mins by Western blot method; format: cell-based; method in brief: as §1
[5] = molecular target: Cannabinoid receptor 1 (Homo sapiens) (UniProt P21554); test: Positive allosteric modulation of CB1 receptor (unknown origin) expressed in HEK293T cell membranes assessed as increase in [3H]CP55,940 binding up to 32 uM by liquid scintillation counting method; method in brief: as §2

Sequence of Cannabinoid receptor 1 (Homo sapiens) (P21554 whole entry): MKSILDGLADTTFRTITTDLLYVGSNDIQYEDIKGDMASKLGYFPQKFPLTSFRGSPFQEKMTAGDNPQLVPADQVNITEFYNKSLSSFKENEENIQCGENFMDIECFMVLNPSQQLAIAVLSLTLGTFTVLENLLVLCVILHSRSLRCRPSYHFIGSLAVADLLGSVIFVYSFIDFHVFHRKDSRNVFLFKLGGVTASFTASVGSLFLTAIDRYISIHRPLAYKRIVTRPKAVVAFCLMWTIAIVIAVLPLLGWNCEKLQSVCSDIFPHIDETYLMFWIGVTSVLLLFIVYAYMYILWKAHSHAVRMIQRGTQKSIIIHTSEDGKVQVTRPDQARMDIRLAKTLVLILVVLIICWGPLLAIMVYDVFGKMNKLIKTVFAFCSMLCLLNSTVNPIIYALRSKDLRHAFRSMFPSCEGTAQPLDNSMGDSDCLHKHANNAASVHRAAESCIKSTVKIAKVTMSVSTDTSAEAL

| Structure (SMILES) | Kb [2] [nM] | also measured |
| --- | --- | --- |
| N#Cc1ccc(NC(=O)Nc2cccc(-c3nccc(N4CCCC4)n3)c2)cc1 | 49.1 | Activity [1]: Active; inhibition [3]: Dose-dependent effect; Activity [4]: Active |
| N#Cc1ccc(NC(=O)Nc2cccc(-c3nccc(NC4CC4)n3)c2)cc1 | 97.7 |  |
| O=C(Nc1ccc(C(=O)O)cc1)Nc1cccc(-c2nccc(N3CCCC3)n2)c1 |  | Activity [5]: inactive; Activity [2]: inactive |
| N#Cc1cccc(NC(=O)Nc2cccc(-c3nccc(N4CCCC4)n3)c2)c1 | 1980 |  |
| O=C(Nc1ccc(Br)cc1)Nc1cccc(-c2nccc(N3CCCC3)n2)c1 | 102 |  |
| CN(C)c1ccnc(-c2cccc(NC(=O)Nc3cccc(F)c3)c2)n1 | 670 |  |
| N#Cc1ccc(NC(=O)Nc2cccc(-c3ccnc(N4CCCC4)n3)c2)cc1 | 168 | Activity [1]: Active; inhibition [3]: Dose-dependent effect; Activity [4]: Active |
| N#Cc1ccc(NC(=O)Nc2cccc(-c3nccc(N4CCC4)n3)c2)cc1 | 211 |  |
| O=C(Nc1ccc(Cl)cc1)Nc1cccc(-c2cccc(N3CCCC3)n2)c1 |  | inhibition [3]: Dose-dependent effect; Activity [4]: Active |
| CCN(C)c1ccnc(-c2cccc(NC(=O)Nc3ccc(C#N)cc3)c2)n1 | 207 |  |
| CN(C)c1nccc(-c2cccc(NC(=O)Nc3ccc(F)cc3)c2)n1 | 1120 |  |
| CCOC(=O)c1ccc(NC(=O)Nc2cccc(-c3nccc(N4CCCC4)n3)c2)cc1 | 463 |  |
| O=C(Nc1ccc(Cl)cc1)Nc1cccc(-c2nccc(N3CCCC3)n2)c1 | 264 | inhibition [3]: Dose-dependent effect |
| N#Cc1ccc(NC(=O)Nc2cccc(-c3nccc(N4CCCCC4)n3)c2)cc1 | 66.4 |  |
| O=C(Nc1ccc(F)cc1)Nc1cccc(-c2ccnc(N3CCCC3)n2)c1 | 196 |  |
| CN(C)c1ccnc(-c2cccc(NC(=O)Nc3ccc(F)cc3)c2)n1 | 1220 |  |
| CCN(CC)c1ccnc(-c2cccc(NC(=O)Nc3ccc(C#N)cc3)c2)n1 | 69.6 | inhibition [3]: Dose-dependent effect |
| CN(C)c1nccc(-c2cccc(NC(=O)Nc3cccc(F)c3)c2)n1 | 967 |  |
| O=C(Nc1ccc(F)cc1)Nc1cccc(-c2nccc(N3CCCC3)n2)c1 | 223 |  |
| CN(C)c1nccc(-c2cccc(NC(=O)Nc3ccc(I)cc3)c2)n1 | 965 |  |
| CN(C)c1ccnc(-c2cccc(NC(=O)Nc3ccc(C(F)(F)F)cc3)c2)n1 | 144 |  |
| COc1ccc(NC(=O)Nc2cccc(-c3nccc(N4CCCC4)n3)c2)cc1 | 1830 |  |
| O=C(Nc1ccc(O)cc1)Nc1cccc(-c2nccc(N3CCCC3)n2)c1 |  | Activity [5]: inactive; Activity [2]: inactive |
| CN(C)c1ccnc(-c2cccc(NC(=O)Nc3ccc(I)cc3)c2)n1 | 997 |  |
| O=C(Nc1ccc(Cl)cc1)Nc1cccc(-c2ccnc(N3CCCC3)n2)c1 | 227 | inhibition [3]: Dose-dependent effect |
| CC(=O)c1ccc(NC(=O)Nc2cccc(-c3nccc(N4CCCC4)n3)c2)cc1 | 2110 |  |
| CN(C)c1ccnc(-c2cccc(NC(=O)Nc3ccc(C#N)cc3)c2)n1 | 313 |  |
| O=C(Nc1ccc(Br)cc1)Nc1cccc(-c2ccnc(N3CCCC3)n2)c1 | 395 |  |
| CN(C)c1nccc(-c2cccc(NC(=O)Nc3ccc(C#N)cc3)c2)n1 | 417 |  |
